Measurements from ChEMBL document CHEMBL1153056, “Identification of MK-1925: a selective, orally active and brain-penetrable opioid receptor-like 1 (ORL1) antagonist” (Bioorg Med Chem Lett, 2009).
pIC50: −log10 of the molar value.

Legend:
Nociceptin receptor [1] = target: T1, Nociceptin receptor (Homo sapiens, UniProt P41146); assay: Displacement of [125I]Tyr14-NC/OFQ from ORL1 receptor
[2] = Distribution coefficient, log D at pH 7.4 by shake-flask method; type: physicochemical; settings: octanol/water
Nociceptin receptor [3] = target: T1, Nociceptin receptor; assay: Antagonist activity at ORL1 receptor by [35S]GTPgammaS binding assay; type: functional
[4] = Plasma clearance in dog at 1 mg/kg, iv; type: ADME, organism-based, Canis lupus familiaris; set-up: dose 1 mg/kg, route intravenous
How it was run: (§1)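 PK run with a 3 mg/kg oral dose and a 1 mg/kg IV dose; values are the mean of n = 3 animals.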

Mus musculus [5] = assay: Reversal of ORL1 agonist-induced locomotor activity in mouse at 30 mg/kg, po after 60 mins; type: functional
How it was run: (§2)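 Mice dosed orally; ORL1 agonist then given to reduce locomotor activity, with activity monitored for 60 min. Result expressed as % reversal of the agonist-induced reduction in locomotor activity.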

[6] = Ratio of drug level in brain to plasma in mouse at 10 mg/kg, po after 60 mins; type: ADME, organism-based; set-up: dose 10 mg/kg, route oral
How it was run: (§3)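 Mice received single oral doses (3, 10 or 30 mg/kg). Plasma and brain levels were taken 60 min after dosing. Brain levels were expressed as nmol/g brain, and the b/p ratio was brain level over plasma level.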

[7] = AUC (0 to infinity) in dog at 3 mg/kg, po; type: ADME, organism-based, Canis lupus familiaris; set-up: dose 3 mg/kg, route oral, time infinity; settings: plasma; how it was run: as §1
[8] = Oral bioavailability in rat at 3 mg/kg; type: ADME, organism-based; settings: in vivo; how it was run: as §1
[9] = Cmax in rat at 3 mg/kg, po; type: ADME, organism-based; set-up: dose 3 mg/kg, route oral; settings: in vivo; how it was run: as §1
[10] = Cmax in anesthetized dog at 10 mg/kg; type: ADME, organism-based, Canis lupus familiaris; set-up: dose 10 mg/kg; settings: in vivo
[11] = Metabolic stability in cryopreserved human hepatocytes after 30 mins; type: ADME, cell-based, Hepatocyte; settings: read-out: Stability
[12] = target: Delta-type opioid receptor (Homo sapiens, UniProt P41143); assay: Displacement of [3H]naltrindole from human cloned delta opioid receptor expressed in CHO cells; type: cell-based
[13] = Volume of distribution at steady state in dog at 1 mg/kg, iv; type: ADME, organism-based, Canis lupus familiaris; set-up: dose 1 mg/kg, route intravenous; settings: in vivo, read-out: Vdss; how it was run: as §1
Brain [14] = assay: Drug level in mouse brain assessed per gram of tissue at 10 mg/kg, po after 60 mins; type: ADME, organism-based; set-up: dose 10 mg/kg, route oral; settings: in vivo, 1 h
How it was run: (§4)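 Mice dosed orally at 3, 10 or 30 mg/kg. Plasma and brain were sampled 60 min after dosing. Brain level is given as nmol/g brain, and the brain/plasma ratio was derived.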

Mus musculus [15] = assay: Plasma concentration in mouse at 30 mg/kg, po; type: ADME, organism-based; set-up: dose 30 mg/kg, route oral; settings: in vivo; how it was run: as §4
Mu-type opioid receptor = Mu-type opioid receptor (Homo sapiens, UniProt P35372); assay: Displacement of [3H]diprenorphin from human cloned mu opioid receptor expressed in CHO cells; type: cell-based
[16] = Ratio of drug level in brain to plasma in mouse at 3 mg/kg, po after 60 mins; type: ADME, organism-based; set-up: dose 3 mg/kg, route oral; how it was run: as §3
[17] = Volume of distribution at steady state in rat at 1 mg/kg, iv; type: ADME, organism-based; set-up: dose 1 mg/kg, route intravenous; settings: in vivo, read-out: Vdss; how it was run: as §1
[18] = target: Kappa-type opioid receptor (Homo sapiens, UniProt P41145); assay: Displacement of [3H]U69593 from human cloned kappa opioid receptor expressed in CHO cells; type: cell-based
Brain [19] = assay: Drug level in mouse brain assessed per gram of tissue at 30 mg/kg, po after 60 mins; type: ADME, organism-based; set-up: dose 30 mg/kg, route oral; settings: in vivo, 1 h; how it was run: as §4
Mus musculus [20] = assay: Plasma concentration in mouse at 3 mg/kg, po; type: ADME, organism-based; set-up: dose 3 mg/kg, route oral; settings: in vivo; how it was run: as §4
Mus musculus [21] = assay: Reversal of ORL1 agonist-induced locomotor activity in po dosed mouse after 60 mins; type: functional, organism-based
How it was run: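 Mice received oral doses of 3, 10 or 30 mg/kg against the locomotor-activity reduction produced by an ORL1 agonist, measured over 60 min. Results are expressed as % reversal of the agonist response.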

[22] = Half life in rat at 3 mg/kg, po; type: ADME, organism-based; set-up: dose 3 mg/kg, route oral; settings: in vivo; how it was run: as §1
[23] = Cmax in dog at 3 mg/kg, po; type: ADME, organism-based, Canis lupus familiaris; set-up: dose 3 mg/kg, route oral; settings: in vivo; how it was run: as §1
Mus musculus [24] = assay: Reversal of ORL1 agonist-induced locomotor activity in mouse at 10 mg/kg, po after 60 mins; type: functional; how it was run: as §2
[25] = Half life in dog at 3 mg/kg, po; type: ADME, organism-based, Canis lupus familiaris; set-up: dose 3 mg/kg, route oral; settings: in vivo; how it was run: as §1
[26] = Inhibition of choline transporter
Brain [27] = assay: Drug level in mouse brain assessed per gram of tissue at 3 mg/kg, po after 60 mins; type: ADME, organism-based; set-up: dose 3 mg/kg, route oral; settings: in vivo, 1 h; how it was run: as §4
[28] = target: Voltage-gated inwardly rectifying potassium channel KCNH2 (Homo sapiens, UniProt Q12809); assay: Displacement of [35S]MK499 from human ERG expressed in HEK293 cells overexpressing Ikr channel protein; type: cell-based
How it was run: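 Membranes from HEK 293 cells stably transfected with the hERG gene and expressing the I_Kr channel protein; [³⁵S]-radiolabeled MK499 displaced.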

[29] = Oral bioavailability in dog at 3 mg/kg; type: ADME, organism-based, Canis lupus familiaris; settings: in vivo; how it was run: as §1
Mus musculus [30] = assay: Plasma concentration in mouse at 10 mg/kg, po; type: ADME, organism-based; set-up: dose 10 mg/kg, route oral; settings: in vivo; how it was run: as §4
[31] = Inhibition of choline transporter at 10 uM
[32] = Plasma clearance in rat at 1 mg/kg, iv; type: ADME, organism-based; set-up: dose 1 mg/kg, route intravenous; how it was run: as §1
[33] = Ratio of drug level in brain to plasma in mouse at 30 mg/kg, po after 60 mins; type: ADME, organism-based; set-up: dose 30 mg/kg, route oral; how it was run: as §3
Canis familiaris = assay: Toxicity in anesthetized dog assessed as adverse effect up to 10 mg/kg; type: organism-based, Canis lupus familiaris; set-up: dose 10 mg/kg; settings: in vivo
Mus musculus [34] = assay: Reversal of ORL1 agonist-induced locomotor activity in mouse at 3 mg/kg, po after 60 mins; type: functional; how it was run: as §2
[35] = AUC (0 to infinity) in rat at 3 mg/kg, po; type: ADME, organism-based; set-up: time infinity, dose 3 mg/kg, route oral; settings: plasma; how it was run: as §1

T1 sequence (P41146 whole entry): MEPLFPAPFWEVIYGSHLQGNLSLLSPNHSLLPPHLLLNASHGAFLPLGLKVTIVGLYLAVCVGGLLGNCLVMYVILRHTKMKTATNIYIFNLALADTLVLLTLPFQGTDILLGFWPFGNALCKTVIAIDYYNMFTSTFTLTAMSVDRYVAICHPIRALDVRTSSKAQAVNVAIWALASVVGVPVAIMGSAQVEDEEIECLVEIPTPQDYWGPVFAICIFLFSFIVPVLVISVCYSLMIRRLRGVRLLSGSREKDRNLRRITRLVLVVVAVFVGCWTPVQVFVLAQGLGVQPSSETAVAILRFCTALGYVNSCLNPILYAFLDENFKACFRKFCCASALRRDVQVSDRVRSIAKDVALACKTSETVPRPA
Sequence of Voltage-gated inwardly rectifying potassium channel KCNH2 (Q12809 whole entry): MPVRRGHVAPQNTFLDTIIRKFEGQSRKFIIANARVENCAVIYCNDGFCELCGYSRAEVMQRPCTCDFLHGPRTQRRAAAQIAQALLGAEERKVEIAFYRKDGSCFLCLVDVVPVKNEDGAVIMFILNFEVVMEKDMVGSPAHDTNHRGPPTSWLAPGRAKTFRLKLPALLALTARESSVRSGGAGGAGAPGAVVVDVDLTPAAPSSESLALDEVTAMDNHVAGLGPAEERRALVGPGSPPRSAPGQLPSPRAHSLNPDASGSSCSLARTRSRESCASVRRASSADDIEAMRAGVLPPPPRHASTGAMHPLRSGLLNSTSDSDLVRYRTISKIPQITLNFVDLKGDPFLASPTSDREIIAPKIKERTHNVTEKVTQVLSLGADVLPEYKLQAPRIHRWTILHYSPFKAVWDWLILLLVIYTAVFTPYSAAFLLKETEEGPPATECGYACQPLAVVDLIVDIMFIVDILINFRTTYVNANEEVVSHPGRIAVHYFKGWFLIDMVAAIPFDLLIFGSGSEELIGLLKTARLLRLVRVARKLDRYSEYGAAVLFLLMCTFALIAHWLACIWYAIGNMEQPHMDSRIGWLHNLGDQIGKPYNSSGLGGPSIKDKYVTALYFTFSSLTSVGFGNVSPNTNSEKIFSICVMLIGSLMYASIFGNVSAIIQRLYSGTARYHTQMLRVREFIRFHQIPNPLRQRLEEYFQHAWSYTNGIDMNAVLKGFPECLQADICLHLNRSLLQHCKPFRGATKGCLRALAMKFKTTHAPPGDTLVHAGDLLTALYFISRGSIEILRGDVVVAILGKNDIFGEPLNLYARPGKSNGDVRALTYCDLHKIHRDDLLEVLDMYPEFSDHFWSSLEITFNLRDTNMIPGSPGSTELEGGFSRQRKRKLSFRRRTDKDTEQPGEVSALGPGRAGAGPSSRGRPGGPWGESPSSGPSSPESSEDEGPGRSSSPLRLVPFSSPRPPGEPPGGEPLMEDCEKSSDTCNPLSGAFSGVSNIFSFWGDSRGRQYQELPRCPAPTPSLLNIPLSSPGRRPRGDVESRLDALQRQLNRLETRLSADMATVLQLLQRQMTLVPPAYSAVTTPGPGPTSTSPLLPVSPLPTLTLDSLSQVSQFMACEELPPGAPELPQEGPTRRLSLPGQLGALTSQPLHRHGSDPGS
Sequence of Mu-type opioid receptor (P35372 whole entry): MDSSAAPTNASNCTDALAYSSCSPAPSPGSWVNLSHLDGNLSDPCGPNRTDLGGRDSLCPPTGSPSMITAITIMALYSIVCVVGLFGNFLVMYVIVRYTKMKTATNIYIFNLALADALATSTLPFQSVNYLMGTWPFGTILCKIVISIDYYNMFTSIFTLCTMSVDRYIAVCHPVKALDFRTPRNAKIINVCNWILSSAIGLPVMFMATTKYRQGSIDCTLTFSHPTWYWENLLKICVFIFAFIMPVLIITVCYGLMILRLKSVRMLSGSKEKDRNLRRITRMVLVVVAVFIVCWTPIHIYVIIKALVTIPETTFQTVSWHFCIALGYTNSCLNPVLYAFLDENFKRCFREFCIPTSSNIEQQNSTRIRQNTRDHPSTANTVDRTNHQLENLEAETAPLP
Sequence of Delta-type opioid receptor (P41143 whole entry): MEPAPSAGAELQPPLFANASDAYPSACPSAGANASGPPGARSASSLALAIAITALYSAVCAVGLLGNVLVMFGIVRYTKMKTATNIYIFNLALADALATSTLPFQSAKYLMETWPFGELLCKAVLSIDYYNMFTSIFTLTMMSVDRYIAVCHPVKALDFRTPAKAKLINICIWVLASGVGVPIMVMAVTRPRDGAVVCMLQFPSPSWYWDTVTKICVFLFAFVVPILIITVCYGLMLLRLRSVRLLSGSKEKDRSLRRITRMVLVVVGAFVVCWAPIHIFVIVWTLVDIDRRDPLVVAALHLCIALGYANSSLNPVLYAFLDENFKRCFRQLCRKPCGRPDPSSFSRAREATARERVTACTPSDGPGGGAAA
Sequence of Kappa-type opioid receptor (P41145 whole entry): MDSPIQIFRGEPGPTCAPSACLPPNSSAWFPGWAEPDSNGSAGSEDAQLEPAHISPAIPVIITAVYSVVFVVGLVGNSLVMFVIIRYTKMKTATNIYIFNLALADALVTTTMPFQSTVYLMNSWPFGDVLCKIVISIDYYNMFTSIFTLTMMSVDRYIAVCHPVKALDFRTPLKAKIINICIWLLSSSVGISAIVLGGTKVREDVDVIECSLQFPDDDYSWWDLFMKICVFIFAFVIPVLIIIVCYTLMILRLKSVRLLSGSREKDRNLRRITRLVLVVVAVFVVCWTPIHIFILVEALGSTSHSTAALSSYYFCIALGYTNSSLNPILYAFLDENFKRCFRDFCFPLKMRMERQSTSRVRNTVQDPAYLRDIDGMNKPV

In the case of `Cc1c(CN[C@H]2CC[C@@H](F)C2)nn(CCO)c1-c1cc(F)cc(F)c1`, the pIC50 (Nociceptin receptor [1]) was 7.82 and the logD [2] was 1.3.
In the case of `Cc1c(CN[C@H]2CC[C@@H](F)C2)nn(C)c1-c1cc(F)cc(C(F)(F)F)c1`, the pIC50 (Nociceptin receptor [1]) was 6.68.
For `Cc1c(CN[C@H]2CC[C@@H](F)C2)nn(C)c1-c1cc(F)c(F)c(F)c1`, the pIC50 (Nociceptin receptor [3]) was 7.89 and the pIC50 (Nociceptin receptor [1]) was 7.82.
`Cc1c(CN[C@H]2CC[C@@H](F)C2)nn(CCC#N)c1-c1cc(F)cc(F)c1` showed a clearance [4] of 37 mL/min/kg, an Activity (Mus musculus [5]) of 112% and a Kp at 1 h [6] of 1.62. For the same compound, the AUC(0-inf) [7] was 1.3 µM·h, the bioavailability [8] was 21% and the Cmax [9] was 400 nM. It also gave a Cmax [10] of 9700 nM, a remaining at 0.5 h [11] of 77% and a pIC50 [12] of less than 5.00. For the same compound, the Vd [13] was 3.5 L/kg, the Drug uptake (Brain [14]) was 0.516 nmol/g and the concentration (Mus musculus [15]) was 1630 nM. For the same compound, the pIC50 (Mu-type opioid receptor) was less than 5.00, the Kp at 1 h [16] was 3.42 and the Vd [17] was 5.2 L/kg. The pIC50 [18] was 5.01, the Drug uptake (Brain [19]) was 3.02 nmol/g and the concentration (Mus musculus [20]) was 16 nM. The Activity (Mus musculus [21]) was “Dose-dependent effect”, the half-life [22] was 0.7 h and the Cmax [23] was 2600 nM. It also gave an Activity (Mus musculus [24]) of 81%, a half-life [25] of 2.8 h and a pIC50 [26] of 5.43. The Drug uptake (Brain [27]) was 0.035 nmol/g, the pIC50 [28] was 5.02 and the bioavailability [29] was 62%. The concentration (Mus musculus [30]) was 315 nM, the inhibition [31] was 50% and the clearance [32] was 83 mL/min/kg. The logD [2] was 1.5, the Kp at 1 h [33] was 1.84 and the Activity (Canis familiaris) was “Non-toxic”. The Activity (Mus musculus [34]) was 17% and the AUC(0-inf) [35] was 0.3 µM·h.
For `Cc1ncc(-c2c(C)c(CN[C@H]3CC[C@@H](F)C3)nn2-c2ncccc2Cl)cc1F`, the bioavailability [8] was 3.2% and the remaining at 0.5 h [11] was 39%.
In the case of `Cc1c(CN[C@H]2CC[C@@H](F)C2)nn(C)c1-c1cc(F)cc(F)c1`, the remaining at 0.5 h [11] was 56%, the pIC50 (Nociceptin receptor [3]) was 8.60 and the pIC50 (Nociceptin receptor [1]) was 8.51. It also gave a logD [2] of 1.9.
`Cc1c(CN[C@H]2CC[C@@H](F)C2)nn(C)c1-c1ccc(F)c(F)c1` showed a pIC50 (Nociceptin receptor [3]) of 8.19 and a pIC50 (Nociceptin receptor [1]) of 8.19.
For `Cc1ncc(-c2[nH]nc(CN[C@H]3CC[C@@H](F)C3)c2C)cc1F`, the remaining at 0.5 h [11] was 21%, the pIC50 (Nociceptin receptor [3]) was 8.11 and the pIC50 (Nociceptin receptor [1]) was 8.00.
Compound `Cc1c(CN[C@H]2CC[C@@H](F)C2)nn(CCS(C)(=O)=O)c1-c1cc(F)cc(F)c1` has a pIC50 (Nociceptin receptor [1]) of 7.48 and a logD [2] of less than 1.
`Cn1nc(CN[C@H]2CC[C@@H](F)C2)c(Cl)c1-c1cc(F)cc(F)c1` gave a remaining at 0.5 h [11] of 40%, a pIC50 (Nociceptin receptor [3]) of 8.60 and a pIC50 (Nociceptin receptor [1]) of 8.03.
Work on `Cc1ncc(-c2c(C)c(CN[C@H]3CC[C@@H](F)C3)nn2C)cc1F` yielded a remaining at 0.5 h [11] of 25%, a pIC50 (Nociceptin receptor [3]) of 8.66 and a pIC50 (Nociceptin receptor [1]) of 8.37.
Compound `COCc1c(CN[C@H]2CC[C@@H](F)C2)nn(C)c1-c1cc(F)cc(F)c1` has a remaining at 0.5 h [11] of 39%, a pIC50 (Nociceptin receptor [3]) of 9.00 and a pIC50 (Nociceptin receptor [1]) of 8.85.
For `CCn1nc(CN[C@H]2CC[C@@H](F)C2)c(C)c1-c1cnc(C)c(F)c1`, the pIC50 (Nociceptin receptor [3]) was 9.21 and the pIC50 (Nociceptin receptor [1]) was 8.70.
In the case of `Cc1c(CN[C@H]2CC[C@@H](F)C2)nn(C)c1-c1cc(F)cc(Cl)c1`, the pIC50 (Nociceptin receptor [1]) was 7.77.
`CC(=O)Cn1nc(CN[C@H]2CC[C@@H](F)C2)c(C)c1-c1cc(F)cc(F)c1` showed a pIC50 (Nociceptin receptor [1]) of 7.92 and a logD [2] of 1.4.
